From the EternaBench riboswitch data

Tested on: MS2 coat protein
Experiment: apparent Kd, MS2 coat protein; higher = weaker binding; RNA-MaP array; tryptophan 2.4 mM where present
How it was run: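 Designs were transcribed by stalled E. coli RNA polymerase on Illumina sequencing-chip clusters. They were titrated with SNAP-549-labelled MS2 coat protein from 0.7 or 1.5 nM, doubling to 3 µM, without and then with constant ligand. Buffer: 100 mM Tris-HCl pH 7.5, 80 mM KCl, 4 mM MgCl2, BSA, DTT, yeast tRNA, Tween-20. Green signal was normalised to red-channel RNA signal and control-cluster median Fmax. Apparent Kd is the median of filtered per-cluster binding-curve fits.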

[1] = designed as: OFF switch for tryptophan, no ligand
[2] = ligand present: tryptophan, designed as: OFF switch for tryptophan
[3] = designed as: ON switch for tryptophan, no ligand
[4] = ligand present: tryptophan, designed as: ON switch for tryptophan

AGUAAUAAUAUAAAUAAUAUUAGGUCAUGGCGAGGACCGGUACGGCCGCCACUCGGUUACAUGAGGAUCACCCAUGUCCCGCUUA
apparent Kd [1]: 0.0305 µM | apparent Kd [2]: 0.0346 µM

GCAUCCUAGUCGGCCGCCACUGCAAUUGUAAUACUGCUACAUGAACAUGAGGAUCACCCAUGUAGCAGGACCGGGACUAGGAUGC
apparent Kd [3]: 0.164 µM | apparent Kd [4]: 0.027 µM

GGAUAGGACACGGCCGCCACUGCGGCUAGAUACUAGCACAUUUCCUCACAUGAGGAUCACCCAUGUAGGACCGGGUGUCCUAUCG
apparent Kd [1]: 0.0957 µM | apparent Kd [2]: 0.132 µM

UCGUAUGCGGCGGCCGCCACUCGCGGAUAACGAGAGCUUAACAUGAGGAUCACCCAUGUGUCAUGGAGGACCGGGCCCAUUCACA
apparent Kd [3]: 0.0292 µM | apparent Kd [4]: 0.0314 µM

CUACAUUUGUAGAAACCGGUCAACAUUAUUCGAGGACCGGUACGGCCGCCACUCGUAUAUUUUUAUACAUGAGGAUCACCCAUGU
apparent Kd [3]: 0.012 µM | apparent Kd [4]: 0.0114 µM

GGAUUCAACUCGGCCGCCACUGGUGAUCCUAAUGUACAUGAGGAUCACCCAUGUACAUGAGAAUAUAGGACCGGGAGAUAAGUUA
apparent Kd [3]: 0.029 µM | apparent Kd [4]: 0.0242 µM

GUUAUAUACUCGGCCGCCACUGAGAGAGUCAUGUAAACAUGAGGAUCACCCAUGUAAUAUAUAUACAGGACCGGGAGUAUGGUAA
apparent Kd [1]: 0.0143 µM | apparent Kd [2]: 0.0135 µM

ACAUGAGGAUCACCCAUGUGCAUCACCCGACGAGGACCGGUACGGCCGCCACUCGGGUAUAUAUUUGCAUCGGGUGAUUUUACGU
apparent Kd [3]: 0.0196 µM | apparent Kd [4]: 0.0149 µM

AGUUCCAGGUCGGCCGCCACUGGCAUGGCCGGUCCUCGGACUUACAUGAGGAUCACCCAUGUGAACAGGACCGGGACCGCAUGGG
apparent Kd [1]: 0.0383 µM | apparent Kd [2]: 0.0482 µM

GGAUAGGACACGGCCGCCACUGCCUAGGAUACUAGAAACAUUUCCUCACAUGAGGAUCACCCAUGUAGGACCGGGUGUCCUAUCG
apparent Kd [1]: 0.134 µM | apparent Kd [2]: 0.267 µM

AGCACUGUGGCGGCCGCCACUACAUAUAGGGUGGUCAGGCCCAUAAUACAUGAGGAUCACCCAUGUAGGACCGGGCCUCAGUGCA
apparent Kd [1]: 0.015 µM | apparent Kd [2]: 0.0149 µM

UCGGGCAGAGCGGCCGCCACUGUAUGGCGUGCGGAUGACGGAACAUGAGGAUCACCCAUGUUGUUUAGGACCGGGCUUGCCGCGA
apparent Kd [1]: 0.0112 µM | apparent Kd [2]: 0.0132 µM

ACAUGAGGAUCACCCAUGUGUGUAAGUCCUCGAGGACCGGUACGGCCGCCACUCGAACGAGUGUAACAUACUUGUUACAAGUAUG
apparent Kd [3]: 0.024 µM | apparent Kd [4]: 0.0244 µM

ACAUUGCGCUCGGCCGCCACUGGCUAUAGAUUUAUAGCAUUAAUGAACAUGAGGAUCACCCAUGUCAGGACCGGGAGCGAACCAU
apparent Kd [3]: 0.0127 µM | apparent Kd [4]: 0.0145 µM

UAUAUAUAUCACUAACUGUUGUGGACGUCUCGAGGACCGGUACGGCCGCCACUCGGGCGGCCUCACAUGAGGAUCACCCAUGUCC
apparent Kd [1]: 0.125 µM | apparent Kd [2]: 0.11 µM
